# This is a sample that favours compounds with a hit; in the whole collection about 7.1% have one here.
# Cav3 T inh: blocks human Cav3.2 T-type calcium channel; AID 449739; Cav3.2-expressing cells, Fluo-4 calcium fluorescence FDSS; active compounds read low; 100,000 tested, 4% active; B-score at 10 µM;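 active = single-dose well whose peak fluorescence ratio is a statistical outlier from its plate by either plate-standardised score or position-corrected B-score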
# bCat KO growth: beta-catenin-lacking colon tumor cell growth suppression | HCT116 beta-catenin knockout viability, CellTiter-Glo, 60 h; active compounds read low | viability, % at 10 µM | 140,000 tested, 1.5% active;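 active = viability at or under a set limit, the compound median less 4 SD, cut at about 6% in these data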;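 note: 0% = Hyamine 1622 control at 20 µM and 100% = untreated cell control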
# H69AR inhibit: growth inhibitors of human H69AR lung tumor cells | H69AR lung tumor viability, ATP luminescence, 72 h; active compounds read low | viability, % at 10 µM | 85,000 tested, 6% active;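 active = viability at or below 40%; inactive = viability above 40%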;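 note: multidrug resistant small cell line overexpressing MRP-1 efflux transporter; 100% = mean luminescence of untreated control wells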
# Lung fibro prol: blocks proliferation of human lung fibroblasts; LL 47 human lung fibroblast viability, ATP luminescence; active compounds read low; 85,000 tested, 1.1% active; viability, % at 10 µM; AID 719;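 active = viability at or below 50% in the single dose screen; inactive = viability above 50%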;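 note: compound exposure lasted 72 h before the ATP readout; 100% = median luminescence of untreated cell-only wells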
#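 Benchmarks: Cell-only wells, no compound | Test system: LL 47 human lung fibroblasts, passage 12 or lower | Input: 1,150 cells/well | Measured by: CellTiter-Glo luminescence measuring cellular ATP | Medium: IMEM, 15% FBS supplement | Schedule: Overnight attachment after seeding, then 72 h compound exposure at 37 °C | Doses: Compound addition at 0.1% DMSO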
# PTEN del growth: PTEN-deleted cell growth suppression | AID 827 | 140,000 tested, 1.2% active | viability, % at 10 µM | HCT116 PTEN-null viability, CellTiter-Glo, 60 h; active compounds read low;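 active = viability at or below a set limit, 4 SD under the median of all tested compounds, cut at about 3.7% in these data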;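 note: PTEN knockout HCT116 line with beta catenin targeted HCT116 as companion control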
# HUVEC prolif 384: human endothelial cell proliferation inhibition. viability, % at 10 µM (by protocol). AID 648. 86,000 tested, 1.1% active. HUVEC proliferation, CellTiter-Glo luminescence, 72 h; active compounds read low;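 active = viability at or below 30%; inactive = viability above 30%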;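 note: 100% = median luminescence of DMSO-only cell control wells on each plate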
# * marks the source's active call; other numbers are inactive results; / = not tested or not shown.
SMILES,Cav3 T inh,bCat KO growth,H69AR inhibit,Lung fibro prol,PTEN del growth,HUVEC prolif 384
CCC(c1nnnn1C1CCCC1)N(Cc1cccs1)Cc1cc2cc(C)ccc2[nH]c1=O (centres undefined),-1.06,4.0*,4.2*,74.1,3.0*,51.2
Cc1cccc(N(CC(=O)N/N=C/c2cc([N+](=O)[O-])ccc2Cl)S(C)(=O)=O)c1C,-5.51*,7.8,/,/,9.3,/
Cc1ccccc1C(=O)NNC(=O)CSc1nnc(C)n1-c1ccccc1,/,98.7,/,/,100.9,/
Fc1cccc2sc(Nc3nnc(-c4ccco4)o3)nc12,-0.921,19.0,36.9*,64.6,18.8,56.8
CC(=O)c1ccc(NC(=O)Nc2ccccc2)cc1,0.405,89.3,98.4,107.1,93.6,102.2
O=C(N/N=C/c1ccc(O)cc1O)/C(=C/c1ccccc1)CCO,/,31.6,/,/,33.8,/
O=C(/C=C/c1ccccc1)NC(=S)NNC(=O)c1ccco1,-4.52,39.5,24.9*,77.7,42.6,77.4
CCOc1ccc(C(=O)NC(=S)Nc2ncccc2C)cc1[N+](=O)[O-],/,2.8*,/,/,3.3*,/
O=C(CSc1nnc(CNC(=O)c2cccs2)o1)NC1CCCCC1,0.205,101.5,98.3,95.3,108.0,91.2
CC[C@]1(O)CC2CN(CCc3c([nH]c4ccccc34)[C@@](C(=O)OC)(c3cc4c(cc3OC)N(C)[C@H]3[C@@](O)(C(N)=O)[C@H](O)[C@]5(CC)C=CCN6CC[C@]43[C@@H]65)C2)C1 (some centres undefined),-0.355,/,/,/,/,/
COc1ccc(C(=O)C/C(=C\C(=O)c2ccc(C)cc2)c2ccccc2)cc1,-4.25*,8.3,/,/,9.2,/
CCOCCCNC(=O)C1CCN(S(=O)(=O)c2c(C)noc2/C=C\c2ccc(OC)cc2)CC1,-0.798,/,37.1*,93.8,/,79.9
CCCCn1c(SCC(=O)N2CCOCC2)nnc1-c1cccs1,1.27,83.8,/,/,95.0,/
COc1ccccc1C(=O)N1CCN(c2cccc(Cl)c2)CC1,-2.22,11.3,58.4,46.4*,12.3,50.3
Cc1ccc(NCCC#N)cc1C,/,92.3,/,/,95.5,/
COc1ccccc1CN(Cc1cc2cc(C)ccc2[nH]c1=O)Cc1nnnn1Cc1ccco1,-4.43*,61.2,37.7*,88.7,62.9,90.9
CCOc1ccc(S(=O)(=O)Nc2ccccc2C(=O)Nc2ccccc2N2CCOCC2)cc1,-1.65,100.3,93.9,102.1,110.8,86.0
CCN(CC)S(=O)(=O)c1ccc(-c2nnc(SCC(=O)N3CCOCC3)o2)cc1,-1.09,91.9,85.0,98.3,87.1,92.0
Cc1cccc(NC(=O)c2cn(-c3ccccc3)nc2-c2ccccc2)c1,/,87.4,/,/,81.7,/
CC(/C=C/c1ccc2c(c1)OCO2)=N/NC(=O)c1ccc(C)nc1,/,57.8,/,/,56.0,/
Cc1cc(NC(=O)CSc2nc3cc4c(cc3c(=O)n2CCc2ccccc2)OCO4)no1,-1.01,43.8,10.4*,67.6,58.9,15.6*
OC1CCCN(Cc2ccc3ccc4cccc5ccc2c3c45)C1 (centres undefined),0.795,1.3*,44.7,48.5*,2.2*,2.4*
COc1ccc2nc(NC(=O)CSC3=NCCS3)sc2c1,-1.96,72.9,43.3,94.5,78.2,29.8*
CC1CCN(S(=O)(=O)c2ccc3ncn(CC(=O)N(C)Cc4ccccc4)c(=O)c3c2)CC1,-4.64*,76.7,93.3,101.0,81.0,94.5
N#CC1=C(N)NC(SCc2ccc(F)cc2)=C(C#N)C12CCCCC2,/,18.9,10.4*,54.1,18.0,36.4
SMILES,Cav3 T inh,bCat KO growth,H69AR inhibit,Lung fibro prol,PTEN del growth,HUVEC prolif 384
CC(C(=O)N/N=C/c1ccc(N(C)C)c(Br)c1)N(c1ccccc1)S(C)(=O)=O (centres undefined),-5.97*,78.0,/,/,66.5,/
COc1cc2nc(NCC3CCCO3)n3nc(-c4cccnc4)nc3c2cc1OC (centres undefined),/,82.8,20.9*,86.9,87.7,71.4
O=C(Nc1ccc(O)c(-c2nc3ccccc3o2)c1)C1(c2ccc(Br)cc2)CCCC1,/,68.3,/,/,63.1,/
Cc1sc2c(c1C)c(=O)nc1scc(C)n12,/,/,94.4,96.5,/,92.2
COc1ccc(NC(=O)/C(Cl)=C(/Cl)S(=O)(=O)Cc2ccccc2)cn1,1.52,4.5*,1.9*,4.7*,3.0*,124.9
Cc1ccc(-c2cc(-c3ccc(F)cc3)c(C#N)c(N)n2)o1,/,93.6,/,/,87.2,/
